Screens (PubChem)
VLA-4 inh – inhibition in human VLA-4 binding assay, primary screen, VLA-4 allosteric modulator project, MLPCN library, flow cytometry, VLA-4 expressing cells; ligand binding flow cytometry; inhibition, % (about 7 µM as worked out from the volumes in the protocol); hit rate 0.2% among 330,000; AID 2557, 2010; in the data active = inhibition above about 50%
Target sequence (P13612 whole entry, looked up): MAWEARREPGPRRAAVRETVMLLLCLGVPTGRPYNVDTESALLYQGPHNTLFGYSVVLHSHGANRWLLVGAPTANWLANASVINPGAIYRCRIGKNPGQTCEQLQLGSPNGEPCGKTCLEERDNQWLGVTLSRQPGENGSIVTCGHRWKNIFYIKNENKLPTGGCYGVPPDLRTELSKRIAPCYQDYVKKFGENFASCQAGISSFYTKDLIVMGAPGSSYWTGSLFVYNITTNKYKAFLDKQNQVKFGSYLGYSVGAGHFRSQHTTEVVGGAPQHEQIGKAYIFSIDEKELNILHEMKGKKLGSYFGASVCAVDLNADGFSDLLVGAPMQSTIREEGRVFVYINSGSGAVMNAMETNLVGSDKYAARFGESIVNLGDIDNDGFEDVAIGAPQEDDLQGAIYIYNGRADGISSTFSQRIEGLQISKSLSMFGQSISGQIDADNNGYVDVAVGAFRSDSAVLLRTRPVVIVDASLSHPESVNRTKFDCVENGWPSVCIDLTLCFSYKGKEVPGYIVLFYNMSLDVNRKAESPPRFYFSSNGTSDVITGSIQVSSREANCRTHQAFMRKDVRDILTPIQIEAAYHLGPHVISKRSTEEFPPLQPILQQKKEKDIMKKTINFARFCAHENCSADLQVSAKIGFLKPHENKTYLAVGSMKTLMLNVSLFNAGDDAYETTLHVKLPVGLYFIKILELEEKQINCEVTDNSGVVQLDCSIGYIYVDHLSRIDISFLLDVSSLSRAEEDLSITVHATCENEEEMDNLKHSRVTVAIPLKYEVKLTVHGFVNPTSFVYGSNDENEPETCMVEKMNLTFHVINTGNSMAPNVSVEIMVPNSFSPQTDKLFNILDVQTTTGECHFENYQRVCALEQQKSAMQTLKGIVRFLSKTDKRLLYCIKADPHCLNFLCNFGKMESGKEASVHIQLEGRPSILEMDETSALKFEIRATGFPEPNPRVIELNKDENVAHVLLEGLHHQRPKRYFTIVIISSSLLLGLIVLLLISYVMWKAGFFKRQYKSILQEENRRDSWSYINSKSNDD
CHOP inhibitor – inhibitors of CHOP promoter induction, primary screen, cell-based, unfolded protein response, luciferase reporter. inhibition, % at 10 µM. AID 2732, 2010. CHO-K1 CHOP-promoter luciferase, tunicamycin-induced, 15-18 h. hit rate 3.8% among 220,000;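 active = compounds that reduced the stress-induced luciferase reporter signal by more than about 70% of percent inhibition, limit read from the data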;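 note: 0% = tunicamycin plus vehicle and 100% = wells without tunicamycin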
UPR CHOP act – activators of apoptotic CHOP UPR arm, primary screen, cell-based, CHO-CHOP luciferase reporter, luminescence, uHTS; UPR activation; percent of tunicamycin response over DMSO baseline; activation, % at 10 µM; hit rate 0.34% among 330,000;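 active = at 10 µM dose, activation of 40% or more, normalized to positive control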;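 note: 100% = tunicamycin at 10 µg/mL and 0% = DMSO alone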
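Assay system: CHO-CHOP cells, stable luciferase reporter of PERK-eIF2a-CHOP signalling / Buffer or medium: F12 plus 10% serum / Compound dosing: one dose, 10 µM in 0.5% DMSO / Times: 6 h compound treatment, 37 °C / Technique: luciferase luminescence / Read-out: % reporter activation, DMSO baseline versus tunicamycin full activation / Benchmarks: tunicamycin and DMSO controls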
Beta2AR agonist – beta2AR agonists driving receptor internalization, primary screen, cell-based, FAP fluorogen, flow cytometry; response, % (no concentration beside the values); hit rate 0.43% among 340,000; Beta-2 adrenergic receptor (Homo sapiens), P07550; Am2.2-beta2AR cells;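 active = response above a set limit, near 3 SD of response in nonfluorescent compounds, cut at about 42% in these data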
XBP1 UPR activ – activators of adaptive XBP1 UPR arm, primary screen, cell-based, CHO-XBP1 luciferase reporter, luminescence, uHTS | AID 463104, 2010 | hit rate 0.33% among 330,000 | activation, % at 20 µM | IRE1-XBP1 UPR activation; percent of tunicamycin response, DMSO as zero;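 active = versus positive control, 20 µM dose yields 30% or more activation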;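 note: 100% = tunicamycin at 10 µg/mL and 0% = DMSO only wells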
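Assay system: IRE1-XBP1 luciferase reporter CHO line. Input: 1000 cells/well. Buffer or medium: F12 with 10% serum. Doses: 20 µM, 1% DMSO. Times: overnight seeding at 37 °C, 6 h compound treatment at 37 °C. Technique: Steady-Glo luciferase glow luminescence, 10 min after reagent addition.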
UPR XBP1 confirm – IRE1-XBP1 UPR arm activators, confirmation, cell-based, CHO-XBP1 luciferase reporter, luminescence, single concentration; AID 485299, 2010; activation, % at 20 µM; shares compounds with XBP1 UPR activ; hit rate 63% among 1,000;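 active = reporter signal at least 30% of the positive control's activation in two or more of four replicate wells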;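 note: plate controls were DMSO negative control for no effect and tunicamycin 10 µg/mL positive control for full effect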
* marks the source's active call; other numbers are inactive results; . = not tested or not shown. This excerpt belongs to a sample that is enriched for hits.

SMILES | VLA-4 inh | CHOP inhibitor | UPR CHOP act | Beta2AR agonist | XBP1 UPR activ | UPR XBP1 confirm
COc1ccc(Cl)cc1Nc1nc2ccc(C)cc2n2cnnc12 | 5 | . | 21 | 0 | 54* | 11
CCOc1ccc(C(=O)Nc2cc(C)c3c(=O)oc4ccccc4c3n2)cc1 | 3 | -4 | 0 | 7 | 52* | 2
CCOc1ccc(Cn2c3ccc(OC)cc3c3nc4ccccc4nc32)cc1OC | -39 | 88* | 2 | -3 | 118* | 106*
Cc1ccc2oc(C(Cl)(Cl)Cl)cc(=O)c2c1 | 23 | 64 | 7 | 21 | 112* | 121*
CCc1ccc(N2CC(C(=O)N/N=C/c3ccccc3)CC2=O)cc1 (stereo not drawn) | 3 | . | 1 | 3 | -2 | .
CNC(=O)c1ccc(-n2nc(C)cc2-c2ccccc2)cc1 | 3 | -3 | 2 | -23 | 44* | 0
O=S(=O)(NCCC1=CCCCC1)c1ccc(Br)cc1 | 6 | . | 2 | 2 | 2 | .
CC(C)c1cccc(-c2ccc3c(c2)S(=O)(=O)c2cccc(C(=O)NCc4ccccc4)c2C3=O)c1 | 1 | . | 22 | 5 | 16 | .
CCCCCn1c(N)c(-c2nc3ccccc3o2)c2c([N+](=O)[O-])nn(CC)c(=O)c21 | -10 | 23 | 16 | -8 | 38* | 53*
C#CCOCCOCCOCCNc1nc(N2CCN(C(=O)CCCCCCCCCCNC(=O)Cn3cc(C[C@@H](C)O)nn3)CC2)nc(N2CCN(C(=O)CCCCCCCCCCNC(=O)[C@H](CCCCN)n3cc(CCCC(=O)O)nn3)CC2)n1 | -10 | . | 0 | 15 | 1 | .
O=C(Nc1ccc2nn(-c3ccccc3)nc2c1)c1ccc(Br)o1 | 17 | 73* | 3 | 5 | 35* | 5
COc1ccc(CCNC(=S)c2ccccc2)cc1OC | 7 | . | -3 | -1 | -5 | .
N=c1c2c(n(Cc3ccc(F)cc3)c3c1CCC3)CCC2 | 8 | 4 | -2 | 0 | 149* | 1
CC(C)C(=O)Nc1ccc(C(=O)NNC(=S)NC(=O)c2ccco2)cc1 | 9 | -6 | 1 | . | -1 | .
CCn1cc(C(=O)OCC(=O)Nc2cccc(S(=O)(=O)N3CCOCC3)c2)c(=O)c2ccc(C)nc21 | -8 | 54 | 5 | 7 | 44* | 7
Cc1ccc2c(c1)C(=O)C(=O)N2Cc1ccc(Cl)cc1 | -29 | . | 5 | 13 | 37* | 30*
CCC[C@@H](CN[C@@H](CNC)[C@H](C)CC)NCC1CCC(C(C)(C)C)CC1 (stereo partly drawn) | 12 | . | 33 | 27 | 51* | 30*
COc1ccc(Cn2c(-c3ccccc3C)nc3c(c(=O)c4ccccc4n3C)c2=O)cc1 | 1 | . | 8 | -17 | 41* | 2
O=C(CSc1ccc2nnc(-c3ccc(Cl)cc3)n2n1)N1CCCc2ccccc21 | -2 | 23 | 3 | 3 | 50* | 18
Cc1ccc(-c2cc(-c3ccccc3)c3c(N)c(S(C)(=O)=O)sc3n2)cc1 | -8 | 2 | 2 | 2 | 1 | .
COc1ccc(/C=N/NC(=O)Nc2cccc3nsnc23)cc1OC | 8 | 83* | 7 | 17 | 74* | 25
CN(C)CCCN(C(=O)c1ccc(Br)s1)c1nc2cc3c(cc2s1)OCCO3 | 9 | . | 5 | 19 | 14 | .
Cn1c(=O)[nH]c(=O)c2c1nc(N1CCc3ccccc3C1)n2CCSc1nc2ccccc2s1 | -11 | -31 | 32 | -6 | 34* | 4
Cc1ccc(-c2nn3c(C)nnc3s2)cc1NC(=O)c1ccc(-c2cccc(Cl)c2)o1 | . | 50 | 2 | 15 | -1 | .
CCCCCCOc1ccc(/C(C)=N/NC2=NCCN2)cc1[N+](=O)[O-] | 9 | 1 | 8 | 11 | 32* | 16
SMILES | VLA-4 inh | CHOP inhibitor | UPR CHOP act | Beta2AR agonist | XBP1 UPR activ | UPR XBP1 confirm
O=C(Cc1ccc(NC(=O)C2CCN(C(=O)C3CCCC3)CC2)cc1)Nc1ccc(C(=O)N2CCOCC2)cc1 | . | . | . | -1 | . | .
C=CCn1c(SCc2nc3ccccc3c(=O)[nH]2)nc2sc3c(c2c1=O)CCCC3 | -7 | -12 | 0 | . | 132* | -1
CCN(C(=O)COC(=O)c1ccccc1Cc1ccccc1)C1CCS(=O)(=O)C1 (stereo not drawn) | 2 | . | 1 | -5 | -1 | .
Cc1ccsc1C(=O)Nc1nc2ccccc2[nH]1 | 2 | -20 | 0 | -4 | -2 | .
Cc1c(C(=O)O)sc2nc(CSc3ncc(C(F)(F)F)cc3Cl)[nH]c(=O)c12 | 5 | -1 | 0 | 6 | -1 | .
CCCCN(C(=O)c1ccc(S(=O)(=O)N(C)c2ccccc2)cc1)c1c(N)n(CCC)c(=O)[nH]c1=O | . | . | . | 2 | . | .
COc1ccc(C(C(=O)NC2CCCC2)N(CCO)C(=O)Cn2nnc(-c3ccc(C)o3)n2)cc1OC (stereo not drawn) | 4 | . | 0 | 11 | 7 | .
Cc1c(Cc2ccccc2)sc(NC(=O)Cc2ccccc2)c1C(N)=O | 8 | . | 0 | -2 | -1 | .
C=C1CCC2C(C)(C)[C@H](O)CC[C@@]2(C)[C@@H]1COc1cc(=O)oc2ccccc12 (stereo partly drawn) | 0 | 38 | 1 | -4 | -2 | .
COc1ccc(-c2ccc3c(c2)S(=O)(=O)c2cccc(C(=O)NCCOc4ccccc4Cl)c2C3=O)cc1OC | -8 | . | 24 | 9 | 94* | 46*
Cc1ccc(OCC(=O)N2CCN(C(=O)CCC3CCCC3)CC2)cc1 | -6 | 29 | 2 | -10 | -4 | .
O=S(=O)(/N=C(/c1ccccc1)N1CCOCC1)c1ccc(F)cc1 | -3 | . | 0 | 3 | -2 | .
CCc1cc2c(N=Nc3c(O)[nH]c4ccccc34)ncnc2s1 | -2 | 52 | 16 | -3 | 35* | 4
O=C(Nc1nc2ccccc2s1)c1cc2c(s1)-c1ccccc1OC2 | -3 | 22 | 24 | 5 | 134* | 93*
Cc1cc(NC(=O)CSc2nc3sc(C)c(C)c3c(=O)n2C2CCCC2)no1 | -3 | 87* | 4 | 1 | 58* | 54*
C=C(CN(C)C)C(=O)c1ccc(OC2OC(COC(C)=O)C(OC(C)=O)C(OC(C)=O)C2OC(C)=O)cc1 (stereo not drawn) | . | . | . | 25 | . | .
COc1cc(-c2nc(-c3ccc(NC(=O)c4ccc(Br)o4)cc3)no2)cc(OC)c1OC | 24 | -2 | 4 | 13 | 7 | .
COc1ccc(Nc2oc(COc3ccc(Cl)cc3)nc2C#N)cc1 | 2 | 28 | 2 | -14 | 1 | .
Cc1ccc(Cn2c(C(C)Nc3nc(-c4ccc(F)cc4)cs3)nc3cc(Cl)c(Cl)cc32)cc1 (stereo not drawn) | -20 | . | 2 | 9 | 35* | 30*
